KLF5 inh: KLF5 expression inhibitors, primary screen, DLD-1 cells, luminescence; DLD-1 KLF5 promoter-luciferase reporter; inhibition, % at 5 µM; hit rate 0.23% among 290,000; AID 1700, 2009;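 active means inhibition above a per-plate limit of that plate's mean compound inhibition plus 3 SD, cut at about 60% in these data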;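 further: 0% = DMSO wells and 100% = LY294002 at 200 µM; higher means less KLF5 promoter-driven luciferase light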
Beta apoptosis: inhibitors of cytokine-induced beta cell apoptosis, primary screen, luminescence; INS-1E cytokine-induced death, ATP luminescence, 48 h; percent of positive-control rescue, neutral wells zero; protection from apoptosis, % (concentration not given with the values); hit rate 0.8% among 300,000; AID 435005, 2010;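 active means Every replicate reaches about 75%, or at least half do and their mean reaches it too, limit read from the data; inconclusive means At least half of replicates reach the limit but their mean does not; inactive means Under half of replicates reach the limit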;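 further: 0% = cytokine-treated negative control wells and 100% = positive control rescue; higher means more ATP so stronger rescue from cytokine killing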
HIF act: HIF pathway transcriptional activators, primary screen, cell-based, U2OS HRE-luciferase, luminescence; U2OS HRE-luciferase reporter; normalized: DMSO 0%, desferrioxamine 100%; hit rate 0.32% among 300,000; AID 1910, 2009; activation, % at 7.5 µM (by protocol);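 active means mean activation of at least 10% of the iron chelator positive control signal, with at least half of replicates also reaching 10%; inconclusive means mean and replicate majority disagree about reaching 10%; inactive means mean and most replicates under 10%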
T cruzi inh: inhibitors of intracellular T. cruzi growth, primary screen, luminescence, NIH3T3 host cells. T. cruzi beta-gal in NIH3T3, 90 h. inhibition, % (test concentration not listed). hit rate 1.4% among 300,000;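 active means mean inhibition across valid replicates above about 55%, limit read from the data; inconclusive means mean below that limit but half or more replicates reach it; inactive means mean below it, under half of replicates reach it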;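 further: signal also drops with host cell toxicity which is not excluded here; 0% = plate median of DMSO wells and 100% = zero luminescence signal; higher percent means less beta-gal luminescence so fewer parasites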
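compound dosing = single 50 nL compound addition per well in DMSO | material = NIH/3T3 host cells with β-galactosidase reporter T. cruzi | input = 5,000 host fibroblasts per well | timing = ≥90 h infection period, 3 h prior cell attachment | read-out basis = percent inhibition of parasite-derived β-gal signal | detection = GalScreen β-gal luminescence, detergent lysis, 60 min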
A1 inh: caspase 3/7 activation in MEF A1-2A-BIM cells, primary screen, A1 inhibitor project, cell-based, luminescence, HTS. Caspase-Glo 3/7 luminescence, 3 h; percent of clofoctol response, vehicle zero. caspase activation, % (test concentration not listed). hit rate 0.066% among 330,000. AID 2462, 2010;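 active means over half of replicate activation scores above 10%, or exactly half above 10 with the replicate mean above 10; inconclusive means replicate mean below 10 yet half the replicates above 10; inactive means over half of replicates below 10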
Starred values were filed as active, the others as inactive; ? = inconclusive; . = no result given. A selection: hits, their analogues and other compounds. The true share with any hit is near 2.3%.

SMILES	KLF5 inh	Beta apoptosis	HIF act	T cruzi inh	A1 inh
Cc1ccc(S(=O)(=O)Nc2ncnc3sc(C)c(C)c23)cc1	.	-3.0	.	.	-0.1
COc1cccc(NC(=S)N2CCn3cccc3C2c2cccnc2)c1 (stereo unspecified)	-10.5	-0.7	0.4	76.2*	0.3
COc1cccc(NC(=O)C2C3C=CC(C3)C2C(=O)O)c1 (stereo unspecified)	2.4	-9.4	0.2	-4.5	2.0
Cc1ccc2c(c1)cc1c(=O)n(CC(=O)NCCN3CCCC3)nc(C)n12	-30.6	-7.1	0.0	24.3	-0.1
COCCN1C(=O)C(=O)/C(=C(/O)c2ccc(S(=O)(=O)N3CCCCC3)cc2)C1c1ccc(OC)cc1 (stereo unspecified)	-32.5	1.5	-0.3	5.4	1.4
CCN1CNC(=S)N(CCc2ccccc2)C1	-5.0	-0.6	-0.1	-12.0	-0.1
CC(C)Oc1cccc(C(=O)C2CCCN(Cc3cnc(N4CCCC4)s3)C2)c1 (stereo unspecified)	-18.3	-0.4	0.1	82.1*	1.0
COc1ccc(CCNCc2c(OC)ccc3ccccc23)cc1OC	-24.2	7.1	0.9	6.0	0.5
COc1ccc(/C=N/Nc2snc(SC)c2C#N)cc1OC	-20.6	34.7	1.8	5.4	-0.9
Cc1noc(-c2ccc(C(F)(F)F)cc2)c1NC(=O)Nc1ccc(Cl)cc1	-32.3	104.9*	-1.2	-1.7	-0.9
O=C1C(SCCO)=C(SCCO)C(=O)c2ccccc21	.	99.2*	.	.	-2.8
COc1ccc(S(=O)(=O)N2CCCCC2)cc1NC(=O)Cc1sc(C)nc1-c1ccc(F)cc1	.	7.6	0.1	18.2	-0.2
CC(C)CCc1noc(CN(C)CCC2CCOCC2)n1	-4.1	1.8	0.0	39.7	-0.4
CCN(CC)CCn1c(=N)n(CCOc2ccccc2)c2ccccc21	-37.9	-1.0	-0.8	69.0*	0.1
CC(C)(C)CN1CCC(Oc2cccc(C(=O)NCCCOc3cccnc3)c2)CC1	-2.2	105.1*	0.1	-17.6	-0.1
O=C(Cn1ncc(Cl)c(Cl)c1=O)N1CCN(Cc2ccccc2)CC1	-41.7	.	-8.4	67.4*	.
COc1ccc(-c2ccc3c(c2)S(=O)(=O)c2cccc(C(=O)NCCOc4ccccc4Cl)c2C3=O)cc1OC	.	91.0*	.	.	-0.6
COc1cccc(/C=N/Nc2snc(SC)c2C#N)c1O	-83.4	100.7*	2.3	-17.1	-10.2
O=C(C1=C[C@H](C2CCCCC2)C[C@H](OCc2ccc(CO)cc2)O1)N1CCN(Cc2ccc3c(c2)OCO3)CC1	6.1	.	-0.2	56.5*	0.4
CCOC(=O)N1CCN(C(=O)CCCn2nnnc2CN2CCC(C)CC2)CC1	-9.3	-0.9	0.1	-18.8	0.3
O=C(C(=O)N1CCN(c2ccc(F)cc2)CC1)c1c[nH]c2ccccc12	-10.5	-9.3	-0.5	19.5	0.1
C1CCC2(CC1)C1=C(CCCC1)Nc1nnnn12	-17.6	2.8	125.8*	-3.1	-0.1
CCOCc1c(C(=O)NC2=Nc3ccccc3NC(CC)=C2C(=O)OCC)oc2ccccc12	-7.4	9.5	-0.1	56.1*	-0.8
Cc1cccc2c(C(=O)N3CCN(c4ccccn4)CC3)cc(-c3cccc(Br)c3)nc12	-0.5	111.7*	0.3	29.5	0.1
CCc1cc2c(=O)[nH]c(N3CCCC3)nc2s1	-30.9	-0.8	2.2	-11.8	1.0
SMILES	KLF5 inh	Beta apoptosis	HIF act	T cruzi inh	A1 inh
CC(=O)Nc1ccc(NC(=O)c2cc(-c3ccccc3)nc3ccccc23)cc1	-28.5	.	-1.6	6.0	1.4
Cc1cc(Br)c(Cl)cc1NC(=O)CN1C(=O)C2C3CC(c4ccccc4)C(C3)C2C1=O (stereo unspecified)	-25.8	1.5	-0.2	55.7*	-0.2
COc1ccc(Cn2c(-c3ccc(Br)cc3)c[n+]3ccccc23)cc1	-13.2	57.5	1.1	70.5*	-2.9
COc1ccc(S(=O)(=O)N(CC(=O)NCc2ccncc2)c2cc(C)cc(C)c2)cc1OC	2.3	-3.0	-0.5	-0.5	-1.3
COc1cccc(NC(=O)CN(C)C(=O)/C=C/c2ccc3ccccc3n2)c1	.	.	-0.9	-4.4	-0.5
CCOC(=O)c1ccc(NCc2cccnc2)cc1	-65.3	11.6	3.3	6.8	-0.3
CCN(CC)CCCNc1nc2cc(OC)c(OC)cc2c2nc(-c3ccccc3)nn12	15.7	52.5	-6.0	61.0*	-0.4
Oc1c(C(Nc2ccccn2)c2cccnc2)cc(Cl)c2cccnc12 (stereo unspecified)	2.8	84.6*	-0.5	55.3*	0.0
CCCCNc1c(-c2cccc(-c3ccc(OC)cc3)c2)nc2ccc(C)cn12	.	92.5*	3.6	54.2	0.2
Cc1ccc(N2C(=O)[C@@H]3C(c4cccnc4)=NO[C@@H]3C2=O)cc1	-11.9	-2.7	-0.7	-13.5	0.4
CNc1nc(-c2ccccn2)nnc1-c1ccccc1	-49.0	-4.2	14.0*	5.9	0.0
CCc1cccc2c(C(=O)COC(=O)c3ccc([N+](=O)[O-])s3)c[nH]c12	-22.5	-2.7	-0.1	64.4*	1.4
CCOc1ccc(NC(=O)C(C)Oc2ccccc2C(=O)Nc2ccc(C)c(Cl)c2)cc1 (stereo unspecified)	-12.0	3.4	0.4	72.0*	-1.2
CCc1ccc(N(C(=O)CCC(=O)Nc2cc(C)on2)C(C(=O)NC(C)(C)C)c2ccc(OC)cc2)cc1 (stereo unspecified)	-0.2	-7.0	-0.2	7.0	1.6
Clc1cccc(Cl)c1CSc1nnc(-c2ccncc2)s1	-15.0	-2.7	1.6	49.5	-2.0
FC(F)(F)c1cccc(NC(=S)NNC(=S)Nc2cccc(C(F)(F)F)c2)c1	-14.6	96.8*	1.4	54.6*	-0.3
CN1CCN(C2Cc3ccc(F)cc3Sc3cc(F)c(Cl)cc32)CC1 (stereo unspecified)	.	.	39.3*	51.2	2.0
CC(=O)Nc1ccc(C(=O)NC2CCCC2)cc1	-28.1	-3.2	.	.	0.5
O=C(Nc1ncc(Cc2cc(Cl)ccc2Cl)s1)c1ccc([N+](=O)[O-])cc1	-26.9	27.2	-0.3	57.1*	1.5
CN(CC(=O)Nc1ccccc1Cl)CC(=O)Nc1cccc2ccccc12	.	5.7	.	.	3.5
OC(COC(c1ccc(Cl)cc1)c1ccc(Cl)cc1)CN1CCc2ccccc2C1 (stereo unspecified)	-0.2	0.9	-0.3	62.1*	0.5
Cc1ccc(SCc2cc(=O)[nH]c(Nc3nc(C)c4ccc(C)cc4n3)n2)cc1	26.7	.	0.7	24.7	0.0
C=CC[n+]1c(-c2ccc(C)cc2)csc1Nc1c(C)n(C)n(-c2ccccc2)c1=O	-19.6	.	0.0	65.5*	0.3
CCOC(=O)C1CCN(S(=O)(=O)c2c(Cl)ccc3nonc23)CC1	59.5	47.7	-0.4	64.1*	0.5
O=C(O)Cc1sc(NC2CCCCC2)nc1-c1ccc(Cl)cc1	-57.4	4.6	1.3	25.5	0.5
O=[N+]([O-])c1c(Nc2ccccn2)cc(Cl)c2nonc12	-13.3	114.7*	1.8	59.8*	-2.2
